According to the EternaBench riboswitch data:

Test system: MS2 coat protein
Test: apparent Kd, MS2 coat protein; higher = weaker binding; RNA-MaP array; FMN 200 µM where present
Outline: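 Apparent Kd: the median of filtered binding-curve fits from single clusters. Designs were transcribed on Illumina sequencing-chip clusters by stalled E. coli RNA polymerase and titrated with SNAP-549-labelled MS2 coat protein from 0.7 or 1.5 nM, doubling to 3 µM, in 100 mM Tris-HCl pH 7.5, 80 mM KCl, 4 mM MgCl2, BSA, DTT, yeast tRNA and Tween-20. Each series ran without and then with constant ligand, and green signal was normalised to red-channel RNA signal and control-cluster median Fmax.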

[1] = designed as: OFF switch for flavin mononucleotide, no ligand
[2] = ligand present: flavin mononucleotide, designed as: OFF switch for flavin mononucleotide
[3] = designed as: ON switch for flavin mononucleotide, no ligand
[4] = ligand present: flavin mononucleotide, designed as: ON switch for flavin mononucleotide

UUAUUAUGUGUAGGAUAUGCAUAUUAUCAUUAUGCAGAAGGACAUGAGGAUCACCCAUGUAUAUUAUUAUUAUAUAUUAUAUAU
apparent Kd [1]: 15.5 nM | apparent Kd [2]: 12.6 nM

UUAUUAUGUGUAGGAUAUGCAUAUUAUUAUUAUGCAGAAGGACAUGAGGAUCACCCAUGUAUAUUAUUAUUAUAUAUUAUAUGU
apparent Kd [1]: 21.1 nM | apparent Kd [2]: 44.2 nM

UUAUUUAUACAAGGAUAUCAAUUAUAUACACAUCCUACAUGAGGAUCACCCAUGUUUUAUUUUUUUGAGAAGGUGUAUUGUGGG
apparent Kd [3]: 92.3 nM | apparent Kd [4]: 109 nM

UUAUUUAUGCAAGGAUAUCAAUUAUAUAGACGUCCUACAUGAGGAUCACCCAUGUUUAGUUUUUUUGAGAAGGUGCAUUGUCGG
apparent Kd [3]: 43.1 nM | apparent Kd [4]: 31.1 nM

UUCAUCGAUGAAGGAUAUCUAUGUCCAACAUGAGGAUCACCCAUGUUGAGGAUUACCUAUGUGUAGGAGAAGGUCAAUAUGACU
apparent Kd [3]: 7.03 nM | apparent Kd [4]: 6.39 nM

UUCAUGUGAGGAUAUAGUACUUCUUCUAUUAUUAUUGAGUACUAGAAGGCACAUGAGGAUCACCCAUGUAGUAC
apparent Kd [1]: 58 nM | apparent Kd [2]: 20.9 nM

UUCAUGUGAGGAUAUGCGGCAUCAGGUGGGCCUGUCGCUGAGCAGAAGGCACAUGAGGAUCACCCAUGUGCUCC
apparent Kd [1]: 16.4 nM | apparent Kd [2]: 41.6 nM

UUCCUACAUGAGGAUCACCCAUGUCAGGAUAUCUCCUCACUGCGCUUGCGCAGUGAAUAGAGAAGGGACAGGCU
apparent Kd [1]: 14.9 nM | apparent Kd [2]: 19.3 nM

UUCCUGUCAGGAUAUGACUAGAUGCACGAAAGUGUUUUUAGUUAGAAGGGACAUGAGGAUCACCCAUGUAGUCC
apparent Kd [1]: 24.1 nM | apparent Kd [2]: 40 nM

UUCCUGUCAGGAUAUGACUAGAUGCACGUUAGUGUGUUUACUUAGAAGGGACAUGAGGAUCACCCAUGUAUUCC
apparent Kd [1]: 26.2 nM | apparent Kd [2]: 24.3 nM

UUCGAGUAGCAAGGAUAUCUUAUUUAGAUUUUAAGAGAAGGUGCUUCACAGCUACAUGAGGAUCACCCAUGUCUUUCUUCUUAU
apparent Kd [3]: 35.6 nM | apparent Kd [4]: 26.3 nM

UUCGCACAUGAGGAUCACCCAUGUCAGGAUAUUGUGGUGGGAACAACUGGGAAACGCACGAGAAGGGACACACA
apparent Kd [1]: 36.2 nM | apparent Kd [2]: 32.2 nM

UUCGUGCAGCUUUGCUGUACGCGUACAUGAGGAUCACCCAUGUAGGAUAUGGUACGCUUUGUGUGCUAGAAGGAUAUGGAGAGG
apparent Kd [1]: 18.8 nM | apparent Kd [2]: 18.6 nM

UUCGUGCAGCUUUGCUGUACGCGUACAUGAGGAUCACCCAUGUAGGAUAUGGUAGGCUUUGCUUACUAGAAGGAUAUAGUGAUC
apparent Kd [1]: 153 nM | apparent Kd [2]: 221 nM

UUGAAAUUGUAAGGAUAUACUCUGUGAUGAAGAGUAGAAGGUACUUACAUGAGGAUCACCCAUGUUUAACGAGAUACUAAUCGU
apparent Kd [3]: 32 nM | apparent Kd [4]: 16.6 nM

UUGAAUUUAAACAUGAGGAUCACCCAUGUGUCAUAGUUGAUAUAGGAUAUGCUUAUACUUUGAAAGCAGAAGGAUGACGAUACU
apparent Kd [3]: 26.3 nM | apparent Kd [4]: 11.9 nM

UUGACGGCAGGAUAUACAUGAGGAUCACCCAUGUAAAUUUUUCGUUUAACUUGAAUGUGUAGAAGGGCCAAAAU
apparent Kd [1]: 19.4 nM | apparent Kd [2]: 18.8 nM

UUGAGGUAGGAGAAGGACAGAGGCGGAAACACAAACAUGAGGAUCACCCAUGUAGGAUAUCCUACCUAACGAGGAUACCUCAAG
apparent Kd [1]: 14.7 nM | apparent Kd [2]: 26.7 nM

UUGAGGUCAGGAUAUGCAUGGCGGGACUUGCGUCGUGGCGUGGAGAAGGGACAUGAGGAUCACCCAUGUGGAGG
apparent Kd [1]: 129 nM | apparent Kd [2]: 94.9 nM

UUGAGGUGCAAGAAGGAUCACAUGAGGAUCACCCAUGUGAUAUAAAGUCUCGAGAUUUUAUAUCGAUAGGAUAUUGCACCGAAC
apparent Kd [3]: 19.9 nM | apparent Kd [4]: 13.8 nM

UUGAUGUCAGGAUAUGCUUAAUAUAUUUUAUUAUAAUAUAUACAUGAGGAUCACCCAUGUAGAAGGGACAUUAU
apparent Kd [1]: 29.1 nM | apparent Kd [2]: 25.7 nM

UUGAUGUCAUCAGGAUAUAGUAUUUAAGACAUAUCUUCUUUCAAACAUGAGGAUCACCCAUGUCGCUAGAAGGGAUUAUUGAUU
apparent Kd [1]: 16.8 nM | apparent Kd [2]: 13 nM

UUGAUGUGAGGAUAUGUGAUCUGCCUUCUAUAUAGAUGAUUACAGAAGGCACAUGAGGAUCACCCAUGUAGAUC
apparent Kd [1]: 78.5 nM | apparent Kd [2]: 58.9 nM
